Test results as given in the RNAGym collection of RNA variant scans (doi:10.1126/science.aae0568).
Variants at the floor of the assay were thinned out.

B1: tRNA (parent)
chain: GUUCCGUUGGCGUAAUGGUAACGCGUCUCCCUCCUAAGGAGAAGACUGCGGGUUCGAGUCCCGUACGGAACG

Variants of: B1
Assay: yeast fitness relative to wild type (ratio to wild type); higher = fitter; tRNA-Arg(CCU), competitive growth, 37 C, YPD
Summary of the method: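 For this measurement, the tRNA-Arg(CCU) gene was varied by chemical synthesis at a 3% per-site mutation rate across 69 sites, and each variant was placed at the native genomic locus in Saccharomyces cerevisiae. The pooled strains went through a 24-hour competition in YPD at 37°C in six parallel replicates, with amplicons from start and end populations read by 100-nucleotide paired-end sequencing. Darwinian fitness relative to wild type followed from the change in each genotype's frequency. Genotypes needed ≥ 100 starting reads, and estimates < 0.5 were set to 0.5.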

Variant | yeast fitness
GUACCGUUGGCGUAAUGGUAACGCGUCUCCCUCCUAAGGAGAAGACUGUGGGUUCGAGUCCCGUACGGUACG [U3A C49U A69U] | 0.759
GUACCGUUGGCAUAAUGGUAACGUGUCUCCCUCCUAAGGAGAAGUCUGCGGGUUCGAGUCCCGUACGGAACG [U3A G12A C24U A45U] | ≤ 0.5
GUACCCUUGGCGUAAUGGUAACGCGUCUCCAUCCUAAGGAGAAGACGGCGGGUUCGAGUCCAGUACGGAACG [U3A G6C C31A U47G C62A] | ≤ 0.5
GUACCGUUAGCGUAAUGGAAACGCGUCUCCCUCCUAAGGAGAACACUGCGGGUUCGAGUCUGGUACGGAACG [U3A G9A U19A G44C C61U C62G] | ≤ 0.5
GUACCGUUGGCGUAAUGGUAACGCGUCUCCCUCCUAAGGAGAAGAGUGCGGGUUCGAGUCCCGUACGGAACG [U3A C46G] | 0.982
GUACCGUUGGCGUAAUGGUAACGCCUCUCCCUCCUAAGGAGAAGACUGCGGGUUCGAGUCCCGUACGGAACG [U3A G25C] | 1.03
GUACCGUUGGCGUAAUGGUAACGCGUCUCCCUCCUAAGGAGAAGACUGCGGGUUCGAGUCCUGCACGGAACG [U3A C62U U64C] | 0.77
GUACCGUUGGCGUAAUGGUAACGCGUCUCCCUCCUAAGGAGAAGACUGCGAGUUCGAGUCCCGUACGGAACG [U3A G51A] | 0.765
GUACCGUUGGCGUAAUCGUCACGCGUCACCCUCCUAAGGAGAAGAAUGCGGGUUCGAGUCACGUACGGAACG [U3A G17C A20C U28A C46A C61A] | ≤ 0.5
GUACCGUUGCCGUAAUGGUAACGCGUCUCCCUCCUUAGGCGAAGACUGCGGGUUCGGGUGCCGUACGGAACG [U3A G10C A36U A40C A57G C60G] | ≤ 0.5
GUACCGUUAGCGUAAUGGUAACGCGUCUCCCUCCUAGGGAGAAGACUGCGGGUUCGAGUCCCGUACGCGACG [U3A G9A A37G G68C A69G] | ≤ 0.5
GUACCGUUGGCGUAAUGAUAAUGCGUCUCCCUCCUAAGGAGAAGACUGCGGGUUCGAGUCCCGUACGGAACG [U3A G18A C22U] | ≤ 0.5
GUACCGUUGGCCUAAUGGUAACGCGUCUCCCUCCUAAGGAGAAGACUGCGGGUUCGAAUCCCGUAUGGAACG [U3A G12C G58A C66U] | ≤ 0.5
GUACCUUUGGCCUAAUGGUAAAGCGUCUCCCUCCUAAGGAGAAGACUGCGGGUUCGAGUCCCGUACGGAACG [U3A G6U G12C C22A] | ≤ 0.5
GUACCGUUGGCGUAAUGGUAACGCGUCUCCCUCCUAAGGAGAAGAGUGUGGGUUCCAGUCCCGUACGGAACG [U3A C46G C49U G56C] | 0.734
GUACCGUUGGCGUAAUGACAACGCGUGUCCCUCCUAAGGAGAAGACUGCGGGUUCGAGUCACGGACGGAACG [U3A G18A U19C C27G C61A U64G] | ≤ 0.5
GUACCGUUGGCCUAAUGGUACCGCGUCUCCCUCCUCAGGAGAAGACUGCGGGUUCGAGUCCCGUACGGAUCG [U3A G12C A21C A36C A70U] | 0.553
GUACCGUUGGCAUAAUGGAAACGCGUCUCCCUCCUAAGGAGAAGACUGCGGGUUCGAGUCCCGCACGGAACG [U3A G12A U19A U64C] | ≤ 0.5
GUACCGUUCGCGUAAUGGUAACGCGUCUCCGUCCUAAGGAGAAGACUGCGGGUUCGAGUCUCGUACGGAACG [U3A G9C C31G C61U] | 0.581

Variant | yeast fitness
GUACCCUUGGCGUAAUGGUAACGCGUCUCCCUCCUAUGGAGAAGACUGCGGGUUCGAAUCCCGUACGGAACG [U3A G6C A37U G58A] | 0.524
GUACCGUUAGCGUAAUGGUAACGCGUCUCACUCCUAAGGAGUAGACUGUGGGUUCGAGCCCCGUACGGCACG [U3A G9A C30A A42U C49U U59C A69C] | ≤ 0.5
GUACCGUUAGCGUGAUGGUAACGCGUCUCCCUCCUAAGGAGAAGACUGCGGGUUCGAGUCCCGUAUGGAACG [U3A G9A A14G C66U] | 0.575
GUACCGUUGGCGUAAUGGUAACGCGUCUCCCUCCUAAGGAGAAAACUGCGGGUUUGAGUCCCGUACGGAACG [U3A G44A C55U] | ≤ 0.5
GUACCGUUGGCGUAAUCGUCACGCGUCACCCUCCUAAGGAGAAGACUGCGGGUUCGAGUCCCGUACGGAACG [U3A G17C A20C U28A] | ≤ 0.5
GUACCGUUGGCAUAGUGGUAACGUGUCUCCCUCCUAAGGAGAAGUCUGCGGGUUCGAGUCCCGUACGGAACG [U3A G12A A15G C24U A45U] | ≤ 0.5
GUACCGUUGCCGUAAUGGUAACGCGUCUCCCUCCUUAGGCGAAGACUGCGGGUUCGCGUCCCGUACGGAACG [U3A G10C A36U A40C A57C] | ≤ 0.5
GUACCGUUGGCGUAAUGGUAACGCAUCUCCCUCCUAAGGAGAAGACUGCGGGUUCGACUCCCGUAUGGAACG [U3A G25A G58C C66U] | 0.596
GUACCGUUGGCGUAAUGGUAACGCGUCUCCCUCCUAAGGAGAAGACUGCGGGUUCCAGUCCCGUACCGAACG [U3A G56C G67C] | 0.573
GUACCGUUGGCGUAAUGGUAACGCGUCUCCCUCCUAAGGACAAGACUGCGGGUUUGAGUCCCGUACGGAACG [U3A G41C C55U] | ≤ 0.5
GUACCGUUGGCCUAAUGGUAACGCGUCUCCCUCCUAAGGAGAAGACUGCGGGUUCGAGUCCCGUACGGAACG [U3A G12C] | 0.635
GUACCGUUGGCAUAAUGGUAACGCGUCUCCCUCCUAAGGAGAAGACUGCGGGUUCGAGUCCCGUACGGAACG [U3A G12A] | 0.826
GUACCGUUGACGUAAUGGAAACGCGUCUCCCUCCUAAGGAGGAGACUGCGGGUUCGAGUCCCGAACGGAACG [U3A G10A U19A A42G U64A] | ≤ 0.5
GUACCCUUGGCGUAAUAGUAACGCGUCUCCCUCCUAUGGAGAAGACUGCGGGUUCGAAUCCCGUACGGAACG [U3A G6C G17A A37U G58A] | ≤ 0.5
GUACCGUUGGCCCAAUGGUAACGCGUCUCCCUCCUAAGGAGAAGACUGUGGGUUCCAGUCCCGUACGGAACG [U3A G12C U13C C49U G56C] | ≤ 0.5
GUACCGUUGGCGUAAUGGUAACGCGUCUCCCUCCUAAGGAGAAGACUGUGGGUUCGAGUCCCGUACGGAACG [U3A C49U] | 0.954
GUACCGUUGGCGUAAUGGUAACGCGUCUCCCUCCUAAGGAGAAGACUGGGGGUUCGAGUCCCGUACGGAACG [U3A C49G] | 0.792
GUACCGUUGGCGUAAUGGUAACGCGUCUCCCUCCUAAGGAGAAGACUGAGGGUUCGAGUCCCGUACGGAACG [U3A C49A] | 0.609
GUACCGUUCGCGUAAUGGUGACGCGUCUCCCUCCUAAGGGGAAGACUGCGGGUUCGAGUCCCGCACGGAACG [U3A G9C A20G A40G U64C] | ≤ 0.5
